PRMT1 inh = inhibitors of human PRMT1. 1.3% of 370,000 active. recombinant PRMT1, activity-based probe fluorescence polarization. Q99873. AID 652257. inhibition, % at 2.79 µM;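 active means inhibition above about 21% made by adding two undisclosed values, limit read from the data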
SIAE primary = blocks human sialic acid acetylesterase. inhibition, % at 9.66 µM. SIAE FP-Rh probe binding, fluorescence polarization. Q9HAT2. 0.69% of 370,000 active. AID 1053197;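 active means inhibition above a cutoff: mean of compounds within the control limits plus 3 SD of those, cut at about 17% in these data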;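 further: 0% = plate median of compound wells and 100% = probe without SIAE protein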
ABHD4 inh = inhibits mouse alpha/beta hydrolase domain 4 | inhibition, % at 8.92 µM | Q8VD66 | purified mABHD4, FP-Rh probe fluorescence polarization | 0.54% of 370,000 active;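 active means inhibition exceeding the mean over every tested compound plus 3 SD, cut at about 30% in these data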;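 further: 0% = plate median of compound wells and 100% = S159A mutant with DMSO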
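System: mouse ABHD4 enzyme, wild type / Medium: HEPES pH 7.0, NaCl, Pluronic buffer / Reagent: FP-Rh activity-based fluorescent probe / Control set: S159A mutant high control, sample median low control / Detection: fluorescence polarization with parallel and perpendicular emission, 525/598 nm / Schedule: 45 min + 60 min at 25 °C / Compound dosing: 8.92 µM, single dose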
ATG4B inhibitor = ATG4B (human) cysteine protease inhibition; Q9Y4P1; ATG4B cleavage of LC3-PLA2, NBD-HPC fluorescence, 1 h; inhibition, % at 8.33 µM; 0.51% of 340,000 active; AID 504462; in the data active means inhibition above about 40%
HTRA1 inhibitor = inhibitors of human serine peptidase HTRA1; Q92743; recombinant HTRA1, FP-rhodamine activity-based probe, fluorescence polarization; inhibition, % at 5.96 µM; 0.5% of 340,000 active; in the data active means inhibition above about 36%;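 further: 0% = enzyme with DMSO and 100% = wells lacking enzyme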
Target sequence (Q92743 whole entry, looked up): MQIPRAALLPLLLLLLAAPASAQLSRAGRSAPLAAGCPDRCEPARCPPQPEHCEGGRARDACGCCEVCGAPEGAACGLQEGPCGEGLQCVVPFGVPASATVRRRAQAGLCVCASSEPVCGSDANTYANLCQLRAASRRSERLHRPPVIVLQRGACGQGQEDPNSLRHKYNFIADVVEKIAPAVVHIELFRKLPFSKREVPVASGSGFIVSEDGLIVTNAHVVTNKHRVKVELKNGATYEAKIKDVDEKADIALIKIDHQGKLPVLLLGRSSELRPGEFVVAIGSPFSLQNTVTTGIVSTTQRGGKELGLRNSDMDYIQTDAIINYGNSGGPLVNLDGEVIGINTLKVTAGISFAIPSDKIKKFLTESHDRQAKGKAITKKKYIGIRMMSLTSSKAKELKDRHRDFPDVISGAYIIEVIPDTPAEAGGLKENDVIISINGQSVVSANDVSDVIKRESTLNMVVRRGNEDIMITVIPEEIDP
TCR-CD3 inh = inhibitors of human TCR-CD3 interaction; TAMRA-labeled TCR probe fluorescence, biochemical; inhibition, % at 9.4 µM; 0.37% of 360,000 active;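 further: recombinant mutant TCR 2C K166C tagged with TAMRA read by polarization; 0% = receptor in buffer alone and 100% = receptor with positive control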
BSA probe FL = counter-screen for TCR-CD3 interaction inhibitors: BSA probe | shares compounds with TCR-CD3 inh | 10% of 1,200 active | inhibition, % at 9.4 µM | TAMRA-labeled BSA probe fluorescence counterscreen | AID 652035; in the data active means inhibition above about 23%;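 further: 0% = buffer low control and 100% = reference high control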
TCR-CD3 inh conf = TCR-CD3 interaction inhibition, confirmation | shares compounds with TCR-CD3 inh | TAMRA-labeled TCR probe fluorescence binding assay | inhibition, % at 9.4 µM | 48% of 1,200 active | AID 652036
Starred values were filed as active, the others as inactive; . = no result given; + = active, no number. An excerpt weighted towards active compounds, which were near 2.9% of everything screened. Unless noted, no stated cut-off is given here; in the data, active means inhibition above about 19%; inactive means the rest.

SMILES	PRMT1 inh	SIAE primary	ABHD4 inh	ATG4B inhibitor	HTRA1 inhibitor	TCR-CD3 inh	BSA probe FL	TCR-CD3 inh conf
CCC/C=C1/CCCOC(C(=O)NCc2ccccn2)(C(F)(F)F)C1 (centres undefined)	1.2	3.1	8.2	8.5	-4.2	5.0	.	.
CCn1c(=O)c(C(=O)Nc2ncccc2O)c(O)c2ccccc21	0.9	-0.1	-1.3	-11.0	2.1	34.2*	-2.3	15.0
CS/C(N)=N/N=C/c1cc(Br)cc(Br)c1O	-3.5	-1.9	-2.6	-1.0	20.2	35.4*	13.8	35.7*
Cc1ccc(NC(=O)c2ccc([N+](=O)[O-])o2)c(C)c1	-5.4	-2.3	0.9	-3.1	1.0	-0.5	.	.
Cc1cccc(NC(=O)NNC(=O)c2ccc3ccccc3c2O)c1	1.1	16.8	13.2	-12.7	14.6	32.7*	-7.6	29.5*
COC(=O)[C@@H]1C[C@@]2(c3ccccc3)c3ccccc3N(S(=O)(=O)c3ccccc3)[C@H]2N1C(=O)CNC/C=C(\C)CCC=C(C)C	0.3	3.9	17.4	.	.	.	.	.
COC(=O)[C@]12C[C@H](CC(=O)NCc3ccc(C)o3)C(=O)N(Cc3ccccc3)C1=C[C@H](COCc1ccccc1)O[C@@H]2C	14.5	4.9	-1.4	.	.	.	.	.
Cc1cc(=O)oc2c(CN3CCCC3)c(O)c(Cl)cc12	6.8	-4.1	19.1	-0.3	4.4	2.9	.	.
O=C(CC1Sc2ccccc2NC1=O)NNc1ccc(Cl)cc1Cl (centres undefined)	7.9	-12.4	-10.4	-7.6	-10.1	-11.8	.	.
Cc1ccc(Cn2cc(COC(=O)NCCc3c[nH]c4ccccc34)nn2)cc1	3.9	11.1	-0.2	.	.	.	.	.
CCN(CC)S(=O)(=O)c1cccc(C(=O)N/N=C(\C)c2ccc(O)cc2O)c1	2.3	11.2	20.6	-10.1	20.6	41.2*	-19.3	44.4*
O=C(NNC(=O)c1ccccc1F)c1cccc(-n2cccc2)c1	4.2	-3.5	1.8	-5.1	4.1	21.9*	0.1	26.1*
O=C(N/N=C/c1c(Cl)nc2ccccn2c1=O)c1cccnc1	6.1	-1.8	13.0	-1.8	6.7	29.1*	-6.3	5.5
O=S(=O)(c1ccc(NC(=S)NCCC(c2ccccc2)c2ccccc2)cc1)N1CCOCC1	0.5	-230.0	-100.7	-19.5	-72.8	32.8*	14.1	17.6
Cc1cc(Br)cc(/C=N/NC(=O)c2ccc3c(c2)OCO3)c1O	1.4	5.1	4.4	1.3	26.2	29.2*	-12.2	33.9*
COc1ccc(Cc2c(-c3ccco3)nc3c(C)cc(Br)cn23)c(C)c1	6.7	-3.5	-6.5	.	.	0.1	.	.
COc1ccc([N+](=O)[O-])cc1NC(=S)NC(NC(=O)C(c1ccccc1)c1ccccc1)C(Cl)(Cl)Cl (centres undefined)	-2.8	-66.2	-88.8	-12.0	-83.4	74.4*	33.0*	58.8*
Cc1nc(N)sc1-c1csc(Nc2ncccn2)n1	0.9	6.9	10.9	12.1	15.7	19.6*	14.8	20.4*
O=C(NNC(=O)OCc1ccccc1)OCc1ccccc1	1.1	13.3	9.1	-5.6	3.3	111.4*	-7.7	-3.0
CC(OC(=O)c1ccc2ccccc2c1)C(=O)N(C)Cc1ccccc1 (centres undefined)	-0.2	-6.3	-9.9	-42.1	-23.2	0.7	.	.
CCC1CCCCN1c1nc(-c2ccncc2)nc2ccccc12 (centres undefined)	-2.9	-7.9	-15.0	7.2	-26.4	44.2*	1.5	-3.5
COc1cc(C2NC(=S)NC(C)=C2C(=O)Nc2cc(C)cc(C)c2)ccc1O (centres undefined)	-0.3	1.8	4.3	-9.6	-1.7	0.7	.	.
Cc1cc(C(=O)N/N=C/c2c(CO)cnc(C)c2O)c2ccccc2n1	-1.7	-4.3	5.4	-5.2	-4.1	23.5*	-12.6	10.0
O=C(CCc1ccccc1)NNC(=O)c1cc(Cl)ccc1O	6.3	-0.1	-4.8	-2.3	16.4	23.7*	48.7*	46.6*
Cn1c(Cc2ccccc2)nnc1SCC(=O)NC1CCCC1	-0.6	-2.2	-1.2	4.1	4.2	1.5	.	.
SMILES	PRMT1 inh	SIAE primary	ABHD4 inh	ATG4B inhibitor	HTRA1 inhibitor	TCR-CD3 inh	BSA probe FL	TCR-CD3 inh conf
O=C(O)c1ccccc1/C=N/NC(=O)c1cc(-c2ccco2)nc2ccccc12	15.5	11.1	11.0	2.3	20.1	19.7*	-8.5	25.1*
CCN1CCN(C(=O)C2CCN(S(=O)(=O)c3ccc(Br)cc3)CC2)CC1	1.8	-11.1	-4.3	-6.3	-1.9	19.4*	3.0	-2.9
CCOC(=O)[C@@]12CCCC3=C1N(CCC3)C(=O)[C@H]2CC(=O)N1CCCCC1	-2.2	4.2	-1.7	.	.	.	.	.
Cc1nc(Nc2ccc(Cl)cc2Cl)sc1C(=O)Nc1ccccc1	0.0	-17.5	-6.3	-7.0	-94.3	-1.4	.	.
COc1ccc(C(=O)NNC(=O)c2ccc3ccccc3c2O)cc1	0.0	13.8	6.1	-6.8	3.9	37.9*	-10.7	37.8*
COC(=O)[C@@]12CCCCC=C1N(CCc1ccc(Cl)cc1)C(=O)[C@H]2CC(=O)NCCc1ccccc1OC	1.7	-5.1	-1.1	.	.	.	.	.
COc1ccc(-n2c(SC/C=C/c3ccccc3)nnc2-c2cccs2)cc1	-1.1	-0.3	-12.8	.	.	.	.	.
COc1cc(OC)cc(C(=O)NNC(=O)c2cc3ccccc3cc2O)c1	-1.3	9.8	-8.4	-6.7	9.0	25.9*	-11.2	18.7
Cc1ccccc1CNC(=O)C1CCC(CNS(=O)(=O)c2cccc3cccnc23)CC1 (centres undefined)	1.3	0.0	-3.0	.	.	.	.	.
N#CCC(=O)Nc1ccc(C(=O)NCCC(c2ccccc2)c2ccccc2)cc1	-4.2	-33.3	3.1	-2.6	-53.9	20.8*	2.9	4.2
CCOC(=O)C1CCN(CC(O)COCc2cccs2)CC1 (centres undefined)	-1.7	-1.2	2.4	3.0	0.0	22.9*	-1.0	-3.2
NS(=O)(=O)c1cccc(NC(=O)COC(=O)c2cc(-c3ccc(Cl)cc3)nc3ccccc23)c1	-1.6	-145.7	-122.8	-4.4	-121.3	81.2*	19.5	35.4*
Cc1cc(C(=O)OCC(=O)Nc2cccc(S(=O)(=O)N(C)C)c2)c2ccccc2n1	-3.6	-0.4	0.9	-19.5	-7.7	7.7	.	.
Cc1ccc(S(=O)(=O)NNC(=S)NC(=O)c2ccc([N+](=O)[O-])cc2)cc1	8.2	-1.6	4.2	1.2	-0.8	-1.1	.	.
CC(C)[C@H](N)C(=O)N1CCC[C@@H]1C(=O)N1CCC2CCN(S(=O)(=O)c3ccccc3)CC21 (some centres undefined)	3.7	-3.8	2.2	.	.	.	.	.
CCOc1ccc(CNc2ccc(S(N)(=O)=O)cc2)cc1	2.3	7.4	-1.0	-2.7	-4.7	152.4*	-0.2	0.8
CC1=NN=C(c2ccccc2)C(c2c[nH]c3ccccc23)N1O (centres undefined)	4.6	-7.7	-4.5	-8.4	0.1	1.4	.	.
Cc1ccc(S(=O)(=O)CCC(=O)Oc2ccc3c(C)cc(=O)oc3c2)cc1	6.6	10.9	2.4	6.1	-1.3	23.1*	-8.3	0.0
CCCCn1nnnc1C1c2ccccc2OCC(=O)N1Cc1ccc2c(c1)OCO2 (centres undefined)	-0.5	-5.0	2.4	.	.	.	.	.

Screens: PubChem, several laboratories
